Lung fibro prol – blocks proliferation of human lung fibroblasts. LL 47 human lung fibroblast viability, ATP luminescence; active compounds read low. 85,000 compounds, 1.1% hits. viability, % at 10 µM. AID 719;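 active = viability at or below 50% in the single dose screen; inactive = viability above 50%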;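 note: compound exposure lasted 72 h before the ATP readout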
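test system = LL 47 human lung fibroblasts | amount = 1,150 fibroblasts seeded per well | medium = 15% FBS in IMEM | times = overnight cell rest, 72 h compound treatment at 37 °C | measured by = CellTiter-Glo luminescence measuring cellular ATP | read-out = viability percentage against median untreated-cell control | benchmarks = cell-only wells, no compound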
HCT116 bCat-KO – beta-catenin-lacking colon tumor cell growth suppression | 140,000 compounds, 1.5% hits | HCT116 beta-catenin knockout viability, CellTiter-Glo, 60 h; active compounds read low | viability, % at 10 µM | AID 818;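 active = viability at or under a set limit, the compound median less 4 SD, cut at about 6% in these data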
H69AR inhibit – blocks growth of human H69AR lung tumor cells; 85,000 compounds, 6% hits; AID 598; viability, % at 10 µM; H69AR lung tumor viability, ATP luminescence, 72 h; active compounds read low;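 active = viability at or below 40%; inactive = viability above 40%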;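 note: multidrug resistant small cell line overexpressing MRP-1 efflux transporter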
PTEN del growth – growth suppressors of cells with PTEN tumor suppressor deletion. 140,000 compounds, 1.2% hits. AID 827. viability, % at 10 µM. HCT116 PTEN-null viability, CellTiter-Glo, 60 h; active compounds read low;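 active = viability at or below a set limit, 4 SD under the median of all tested compounds, cut at about 3.7% in these data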;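 note: PTEN knockout HCT116 line with beta catenin targeted HCT116 as companion control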
HUVEC inhibit – inhibitors of human endothelial cell proliferation; viability, % at 10 µM (by protocol); AID 648; 86,000 compounds, 1.1% hits; HUVEC proliferation, CellTiter-Glo luminescence, 72 h; active compounds read low;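 active = viability at or below 30%; inactive = viability above 30%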
Large screens that a line does not name were inactive. The entries come from a sample that favours hits as a whole.

CC(C)Oc1ccc(OCCNC2CCCC2)cc1	none (no result: Lung fibro prol, H69AR inhibit, HUVEC inhibit)
Cc1ccc(CSCCNS(=O)(=O)c2ccccc2)cc1	none (no result: Lung fibro prol, H69AR inhibit, HUVEC inhibit)
Clc1ccc(C2CC(c3ccccc3)Nc3ncnn32)cc1 (stereo unspecified)	H69AR inhibit 28
CCc1[nH]nc2c1C(c1ccc(Br)s1)C(C#N)=C(N)O2 (stereo unspecified)	Lung fibro prol 24, H69AR inhibit 1.7
O=C(c1ccccc1)c1coc2ccc(O)c(Cl)c12	none
C=C(C)C1CC=C(C)/C(=N\NC(=S)Nc2ccc(C)cc2)C1 (stereo unspecified)	none (no result: Lung fibro prol, H69AR inhibit, HUVEC inhibit)
CCn1c(=N)n(CC(O)COc2cccc(C)c2)c2ccccc21 (stereo unspecified)	none
O=C(CSc1nnc(-c2ccccc2Cl)o1)Oc1ccc(Br)cc1	HCT116 bCat-KO 0.9, PTEN del growth 0.7
Cc1ccc(C(=O)Oc2ccccc2N2C(=O)C3C4CCC(C4)C3C2=O)cc1 (stereo unspecified)	none (no result: Lung fibro prol, H69AR inhibit, HUVEC inhibit)
CC1(C)Cc2c(cnn2-c2ccccc2)C(=O)/C1=N\NC(=O)c1ccccc1N	none
COC(=O)c1ccc(CNC(=O)COC(=O)C23CC4CC(CC(C4)C2)C3)cc1	none (no result: Lung fibro prol, H69AR inhibit, HUVEC inhibit)
O=C(Nc1ccc(Cl)cc1)NC1CCCC1Cc1ccco1 (stereo unspecified)	PTEN del growth 2.9
COc1ccc(-c2nc(C(N)=O)c3[nH]c(=O)n(-c4ccccc4OC)c3n2)c(OC)c1	H69AR inhibit 31
COc1cc(Cl)c(C)cc1NC(=O)COC(=O)/C=C/c1c(C)nn(C2CCS(=O)(=O)C2)c1Cl (stereo unspecified)	H69AR inhibit 33
CN(C)c1ncc(C2=C(Cl)C(=O)C(N3CCCC3)=C(Cl)C2=O)s1	HCT116 bCat-KO 1.4, PTEN del growth 1.6, HUVEC inhibit 23
CN1CCN(CCCN2c3ccccc3Sc3ccc(C(F)(F)F)cc32)CC1	HCT116 bCat-KO 1.7, H69AR inhibit 0.6, PTEN del growth 1.5, HUVEC inhibit 2.4
CC(=O)N(NC(=O)c1ccccc1Cl)C1CC(=O)N(c2ccc(C)cc2)C1=O (stereo unspecified)	none (no result: Lung fibro prol, H69AR inhibit, HUVEC inhibit)
Cc1ccc2c(COn3nnc4ccc(S(=O)(=O)N(C)C)cc43)cc(=O)oc2c1C	H69AR inhibit 33
CCc1ccccc1NC(=O)CSc1nnc([C@@H]2CCCN2C(=O)OC(C)(C)C)o1	H69AR inhibit 2.1
COc1cc(C#CC#CCN2CCCCC2)ccc1O	H69AR inhibit 3.6
CCCc1sc(N/N=C/c2ccccn2)nc1-c1ccc(Br)cc1	Lung fibro prol 29, H69AR inhibit 11, HUVEC inhibit 5.2
O=C(CSc1nnnn1-c1cccc2c1CCCC2)N1CCCCC1	H69AR inhibit 40
Cc1ccc(C(=O)OC2OC(=O)C(Cl)=C2N2CCOCC2)cc1 (stereo unspecified)	none (no result: Lung fibro prol, H69AR inhibit, HUVEC inhibit)
FC(F)(F)c1cc(-c2ccco2)nc(N2CCN(c3ccccc3)CC2)n1	none
O=C(Cn1nnc(-c2ccccc2NC(=O)c2ccco2)n1)NC1CCCCC1	none
Cc1ccc2[nH]c3c(c2c1)CCC3=O	none
COc1cc(-c2nc3cnccn3c2Nc2ccc(C(C)C)cc2)ccc1O	Lung fibro prol 46, H69AR inhibit 0.5, HUVEC inhibit 3.2
CC1(C)CCCN(C(=O)c2coc(=O)c(Br)c2)C1	H69AR inhibit 7.0
O=C(NO)c1ccc(C(=O)N(C2CCCCC2)C2CCCCC2)cc1	H69AR inhibit 14
COC(=O)c1sccc1NC(=S)N1CCN(c2cccc(C)c2C)CC1	none (no result: Lung fibro prol, H69AR inhibit, HUVEC inhibit)
Cn1cnc([N+](=O)[O-])c1S(=O)(=O)c1cccc(Cl)c1	HCT116 bCat-KO 1.2, PTEN del growth 0.9 (no result: Lung fibro prol, H69AR inhibit, HUVEC inhibit)
COc1ccc(NC(=O)c2cncc(Br)c2)cc1S(=O)(=O)N1CCCCC1	none (no result: Lung fibro prol, H69AR inhibit, HUVEC inhibit)
Cc1ccc(CNC(=O)C2CCC(=O)N2CCc2ccccc2)cc1 (stereo unspecified)	none
Cn1c(C(=O)NCCCN2CCc3ccccc3C2)cc2c(=O)n(C)c3ccccc3c21	H69AR inhibit 35
O=C(OCC#CCSc1nnc(-c2cccc3ccccc23)o1)c1ccco1	H69AR inhibit 30
CC(OC(=O)CC(NC(=O)c1ccccc1Cl)c1ccccc1)C(=O)Nc1cccc(Cl)c1Cl (stereo unspecified)	none (no result: Lung fibro prol, H69AR inhibit, HUVEC inhibit)
COc1cc(NC(=O)COC(=O)/C=C/c2c(C)nn(C3CCS(=O)(=O)C3)c2Cl)cc(OC)c1OC (stereo unspecified)	none (no result: Lung fibro prol, H69AR inhibit, HUVEC inhibit)
CCSC1=C(C#N)C(c2cccs2)C(C(=O)OC)=C(C)N1 (stereo unspecified)	none
Cc1ccc(C(=O)/C=C\NCc2ccccc2)cc1	none (no result: Lung fibro prol, H69AR inhibit, HUVEC inhibit)
COc1ccc(C2=CC(c3sccc3C)n3nnnc3N2)cc1 (stereo unspecified)	none
C=CCCCCCCCCc1nc(=S)[nH][nH]1	H69AR inhibit 21
CCC(=O)NC(=S)NNC(=O)c1ccc(OC)cc1	none (no result: Lung fibro prol, H69AR inhibit, HUVEC inhibit)
Cc1nn(Cc2ccc(Cl)cc2)c(C)c1NC(=O)C(c1ccccc1)c1ccccc1	none (no result: Lung fibro prol, H69AR inhibit, HUVEC inhibit)
